Reference: ChEMBL document CHEMBL1667754, “Synthesis and biological activity of pyrazolothienotetrahydroisoquinoline and [1,2,4]triazolo[3,4-a]thienotetrahydroisoquinoline derivatives” (2011)

Columns and labels:
[1] = system: Aspergillus niger; test: Antifungal activity against Aspergillus niger at 2% by disc diffusion assay
[2] = system: Escherichia coli; test: Antibacterial activity against Escherichia coli at 50 uL/well by well diffusion assay; type: functional
How it was run: (§1)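 Bauer-type diffusion assay. Test compounds were at 2% in DMSO. The read-out was the diameter (mm) of the inhibition zone, with chloramphenicol as the reference agent.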

[3] = system: Bacillus cereus; test: Antibacterial activity against Bacillus cereus at 200 ug/disc by disc diffusion assay
[4] = system: Serratia marcescens; test: Antibacterial activity against Serratia marcescens at 200 ug/disc by disc diffusion assay
[5] = system: Trichophyton rubrum; test: Antifungal activity against Trichophyton rubrum at 50 uL/well by well diffusion assay; type: functional
How it was run: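 Agar discs (10 mm) carrying spores and hyphae were shaken in sterile distilled water. 1 mL of the spore suspension was plated and mixed with 15 mL molten SDA, then left to set. Compounds were at 2% in DMSO, applied per Bauer's diffusion method. The read-out was the inhibition zone (mm).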

[6] = system: Fusarium oxysporum; test: Antifungal activity against Fusarium oxysporum at 2% by disc diffusion assay
[7] = system: Aspergillus flavus; test: Antifungal activity against Aspergillus flavus at 2% by disc diffusion assay
[8] = system: Micrococcus luteus; test: Antibacterial activity against Micrococcus luteus at 50 uL/well by well diffusion assay; type: functional
How it was run: as §1

[9] = system: Staphylococcus aureus; test: Antibacterial activity against Staphylococcus aureus at 200 ug/disc by disc diffusion assay
[10] = system: Candida albicans; test: Antifungal activity against Candida albicans at 200 ug/disc by disc diffusion assay
[11] = system: Scopulariopsis brevicaulis; test: Antifungal activity against Scopulariopsis brevicaulis at 2% by disc diffusion assay
[12] = system: Pseudomonas aeruginosa; test: Antibacterial activity against Pseudomonas aeruginosa at 200 ug/disc by disc diffusion assay
[13] = system: Geotrichum candidum; test: Antifungal activity against Geotrichum candidum at 2% by disc diffusion assay

Row | SMILES | diameter of the inhibition zone (DIZ) [1] [mm] | diameter of the inhibition zone (DIZ) [2] [mm] | diameter of the inhibition zone (DIZ) [3] [mm] | diameter of the inhibition zone (DIZ) [4] [mm] | diameter of the inhibition zone (DIZ) [5] [mm] | diameter of the inhibition zone (DIZ) [6] [mm] | diameter of the inhibition zone (DIZ) [7] [mm] | diameter of the inhibition zone (DIZ) [8] [mm] | diameter of the inhibition zone (DIZ) [9] [mm] | diameter of the inhibition zone (DIZ) [10] [mm] | diameter of the inhibition zone (DIZ) [11] [mm] | diameter of the inhibition zone (DIZ) [12] [mm] | diameter of the inhibition zone (DIZ) [13] [mm]
1 | N#Cc1c2c(c(NN)[nH]c1=S)CCCC2 | 12 | 14 | 20 | 0 | 17 | 13 | 10 | 14 | 11 | 12 | 0 | 0 | 0
2 | N#Cc1c2c(c3[nH]ncn3c1=S)CCCC2 | 0 | 10 | 15 | 10 | 0 | 0 | 0 | 12 | 8 | 10 | 0 | 0 | 0
3 | Cc1cc(C)n(-c2[nH]c(=S)c(C#N)c3c2CCCC3)n1 | 0 | 0 | 16 | 0 | 0 | 0 | 0 | 0 | 8 | 0 | 0 | 0 | 0
4 | N#Cc1c2c(c(-n3[nH]c(=O)cc3N)[nH]c1=S)CCCC2 | 0 | 0 | 9 | 0 | 0 | 0 | 0 | 10 | 0 | 0 | 0 | 0 | 8
5 | N#Cc1c2c(c(N3N=C(c4ccccc4)CC3=O)[nH]c1=S)CCCC2 | 0 | 13 | 0 | 0 | 14 | 0 | 0 | 0 | 0 | 0 | 0 | 0 | 0
6 | N#CCSc1c(C#N)c2c(c3nncn13)CCCC2 | 0 | 8 | 12 | 12 | 0 | 0 | 0 | 11 | 10 | 0 | 0 | 0 | 0
7 | N#Cc1sc2c(c1N)c1c(c3nncn32)CCCC1 | 0 | 0 | 11 | 11 | 0 | 0 | 0 | 0 | 9 | 0 | 0 | 0 | 0
8 | CCOC(=O)CSc1c(C#N)c2c(c3nncn13)CCCC2 | 0 | 0 | 11 | 0 | 0 | 0 | 0 | 10 | 0 | 0 | 0 | 0 | 0
9 | CCOC(=O)c1sc2c(c1N)c1c(c3nncn32)CCCC1 | 0 | 11 | 8 | 10 | 0 | 0 | 8 | 0 | 10 | 10 | 0 | 0 | 0
10 | N#Cc1c2c(c3nncn3c1SCC(N)=O)CCCC2 | 0 | 12 | 13 | 0 | 0 | 0 | 0 | 0 | 8 | 0 | 0 | 0 | 0
11 | N#Cc1c(SCC(=O)c2ccccc2)nc(NN)c2c1CCCC2 | 0 | 0 | 0 | 0 | 12 | 0 | 0 | 0 | 10 | 0 | 0 | 0 | 12
12 | Cc1cc(C)n(-c2nc(SCC(=O)c3ccccc3)c(C#N)c3c2CCCC3)n1 | 0 | 0 | 0 | 0 | 0 | 0 | 0 | 0 | 10 | 0 | 0 | 0 | 0
